In PubChem BioAssay:
Calls of active or inactive are those of the source.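 Rule for the calls, unless noted: active = NADPH fluorescence slope more negative than the mean of all samples by about 3 SD, 99.7% confidence; inactive = the rest.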

Experiments:
[1] = inhibitors of TNFa-induced NFkB p65 translocation, primary screen, imaging, HUVEC, MLSMR starter and 10KST1 sets (AID 438;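 active = inhibition above 20% together with a positive visual image hit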;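 note: compound added about 3h40 before a 20 min TNFalpha stimulation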;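 for inhibition: signal is the nuclear over cytoplasmic p65 intensity ratio per well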); conditions: HUVEC TNFa-induced p65 nuclear translocation; cell count: measured here: nuclei count (cytotoxicity indicator), at 2.08 µM; inhibition: at 2 µM, stronger effect = higher value, 0% TNFa-plus-vehicle, 100% no-TNFa wells
[2] = reduction of polyQ htt aggregates in cells – imaging, exon1htt(103Q)mCFP cells, high-content imaging, primary screen (AID 483;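 active = visual image review flags a hit and inhibition of aggregation exceeds 20%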;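 note: compound exposure lasted 3 days before fixation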;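 for nuclei count: percent of the per-plate median nuclei count of sample wells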); conditions: exon1htt(103Q)mCFP cell line, aggregate imaging, at 2 µM; inhibition of aggregation: stronger effect = higher value; nuclei count: measured here: cell count, toxicity
[3] = endothelial E-selectin expression blockers – imaging, HUVEC, immunofluorescence, MLSMR starter and 10KST1 sets, primary screen (AID 487;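 active = visually confirmed hit in the image check and inhibition above 20%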;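 for inhibition: signal is fraction of cell area covered by stained E-selectin grains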;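 for nuclei count: 100% = median nuclei count of all wells on the same plate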); conditions: HUVEC TNFalpha-induced E-selectin immunofluorescence imaging, at 2 µM; inhibition: stronger effect = higher value; nuclei count: measured here: cell number, toxicity
[4] = target: Voltage-gated potassium channel subunit beta-2 (Rattus norvegicus) (UniProt P62483); assay: inhibitors of rat Kvbeta2 reductase activity – biochemical, NADPH fluorescence, primary screen (AID 622;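 active = fluorescence slope higher than the sample average by over 3 SD, cut at about -0.22 in these data, passing the limit was not always enough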;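 note: slope of raw intensity against log time taken from 70 to 1610 s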); conditions: recombinant KvBeta, 4-cyanobenzaldehyde reduction, at 10 µM, stronger effect = higher value
Sequence of Voltage-gated potassium channel subunit beta-2 (Rattus norvegicus) (P62483 whole entry, looked up): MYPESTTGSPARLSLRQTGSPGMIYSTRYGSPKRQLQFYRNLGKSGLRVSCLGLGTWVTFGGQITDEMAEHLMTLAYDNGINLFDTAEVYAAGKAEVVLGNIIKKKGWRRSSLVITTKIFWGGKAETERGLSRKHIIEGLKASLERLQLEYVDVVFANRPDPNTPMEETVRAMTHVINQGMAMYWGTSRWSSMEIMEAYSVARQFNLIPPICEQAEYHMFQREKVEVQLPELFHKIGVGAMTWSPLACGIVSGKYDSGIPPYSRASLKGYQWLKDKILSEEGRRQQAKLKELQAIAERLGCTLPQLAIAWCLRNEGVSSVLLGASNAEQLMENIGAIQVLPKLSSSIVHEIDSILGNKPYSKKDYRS

[5] = target: Voltage-gated potassium channel subunit beta-2 (Rattus norvegicus) (UniProt P62483); assay: enhancers of rat Kvbeta2 NADPH turnover – biochemical, NADPH fluorescence, primary screen (AID 623); conditions: Recombinant KvBeta, NADPH fluorescence decrease slope, 10 min; at 10 µM; stronger effect = lower value;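 note: fluorescence intensity change per second fitted from 20 to 320 s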
[6] = target: Muscarinic acetylcholine receptor M4 (Homo sapiens) (UniProt P08173); assay: M4-linked GIRK flux change, two-sided – cell-based, HEK293 M4/GIRK, thallium flux, BTC-AM, M4 allosteric agonist project, primary screen (AID 625;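 active = fluorescence slope after compound addition differing from the mean of all tested samples at 99.7% confidence, mostly higher but some lower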;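 note: thallium influx through GIRK channels coupled to M4 in HEK293 cells with BTC-AM dye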); conditions: at 10 µM, actives lie on both sides
Sequence of Muscarinic acetylcholine receptor M4 (Homo sapiens) (P08173 whole entry, looked up): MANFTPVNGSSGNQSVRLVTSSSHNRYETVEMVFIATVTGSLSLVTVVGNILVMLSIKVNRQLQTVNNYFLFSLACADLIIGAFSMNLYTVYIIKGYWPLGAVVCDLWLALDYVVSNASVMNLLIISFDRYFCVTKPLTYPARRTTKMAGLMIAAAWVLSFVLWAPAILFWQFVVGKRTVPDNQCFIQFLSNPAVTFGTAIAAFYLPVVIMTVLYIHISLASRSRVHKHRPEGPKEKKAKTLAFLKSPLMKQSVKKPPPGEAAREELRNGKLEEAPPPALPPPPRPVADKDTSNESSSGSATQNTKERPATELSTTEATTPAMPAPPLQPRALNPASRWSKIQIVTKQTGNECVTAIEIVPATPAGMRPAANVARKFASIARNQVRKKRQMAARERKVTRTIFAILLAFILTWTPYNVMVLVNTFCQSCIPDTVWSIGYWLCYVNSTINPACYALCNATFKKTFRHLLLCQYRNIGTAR
Summary of the method: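 assay system = HEK293 cells with M4 receptor and GIRK channels | medium = pH 7.3 thallium assay buffer | doses = 10 µM final, single point | timing = cells overnight at 37 °C, BTC-AM loading 1 h, reads 2 min total | signal = BTC-AM fluorescence, 1 Hz kinetic reads | read-out = post-addition slope, 15–24 s, of baseline-normalized fluorescence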

[7] = blockers of RIG-like receptor reporter activation – cell-based, Sendai virus stimulus, luciferase, 10K MLSCN set, TLR/RLR signaling modifier project, primary screen (AID 602276;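 active = inhibition at or above 50% at 10 µM; inactive = inhibition below 50%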;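 note: firefly luciferase from ISG56 promoter only with Renilla not read in this screen; 0% = Sendai virus plus DMSO and 100% = medium plus DMSO without virus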); conditions: HEK293 RL24 IRF3 luciferase reporter, at 10 µM, stronger effect = higher value
[8] = TLR3 IRF3 reporter activation blockers – cell-based, poly I:C stimulus, luciferase, 10K MLSCN set, primary screen (AID 602277;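 active = inhibition of the reporter signal at or above 50%; inactive = inhibition below 50%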); conditions: HEK293-TLR3 RL24 IRF3 luciferase reporter, at 10 µM, stronger effect = higher value

SMILES | cell count [1] | inhibition [1] | inhibition of aggregation [2] | nuclei count [2] [%] | inhibition [3] | nuclei count [3] [%] | fluorescence slope [4] | NADPH fluorescence slope [5] | fluorescence slope [6] | inhibition [7] | inhibition [8]
CCCN1C(=O)SC(CC(=O)Nc2ccc(Br)cc2)C1=O (stereo not drawn) | 246 | -7.8% (inactive) | -2.4% (inactive) | 96.5 | -47.8% (inactive) | 104 | -0.444 (inactive) | 2.7e-05 (inactive) | 0.00512 (inactive) | -2.25% (inactive) | 7.35% (inactive)
Cc1ccc(-c2csc3nnc(SCC(=O)NCc4ccco4)n23)cc1 | 656 | 5.2% (inactive) | -2.5% (inactive) | 101 | -76.9% (inactive) | 94.1 | -0.556 (inactive) | -2.1e-05 (inactive) | 0.00536 (inactive) | 17.2% (inactive) | 19.3% (inactive)
COc1cccc(-c2cc(C(=O)Nc3cc(C)n(Cc4ccc(Cl)cc4)n3)no2)c1 | 498 | -5.7% (inactive) | 10.2% (inactive) | 100 | 38.9% (inactive) | 100 | -0.211 (inactive) | -2.5e-05 (inactive) | 0.0105 (inactive) | 18.7% (inactive) | -60.3% (inactive)
c1coc(-c2nnc(-c3cccs3)o2)c1 | 497 | -1.7% (inactive) | 13.3% (inactive) | 75 | -7.2% (inactive) | 115 | -0.51 (inactive) | -6.6e-07 (inactive) | 0.00586 (inactive) | -25.9% (inactive) | -87.8% (inactive)
CCOC(=O)CSc1cn2c(n1)CCC2 | 547 | -10.9% (inactive) | 14.3% (inactive) | 66.8 | -25.8% (inactive) | 89.1 | -0.595 (inactive) | 1.5e-05 (inactive) | 0.00761 (inactive) | -11.5% (inactive) | -11.4% (inactive)
O=C(Cc1ccc(S(=O)(=O)N2CCCC2)s1)Nc1nc2c(s1)CCCC2 | 577 | 22.2% (inactive) | 25.3% (inactive) | 94.3 | 18.1% (inactive) | 71.4 | -0.574 (inactive) | -5.6e-05 (inactive) | 0.00565 (inactive) | -11% (inactive) | -53.9% (inactive)
COc1ccc(-c2n[nH]c(C)c2-c2ccc(Cl)cc2)c(O)c1OC | 403 | -9.6% (inactive) | -24.2% (inactive) | 104 | -45.3% (inactive) | 133 | -0.529 (inactive) | -0.00026 (inactive) | 0.00338 (inactive) | 20.1% (inactive) | 24.5% (inactive)
O=c1c2ccccc2cnn1-c1nc2ccccc2s1 | 480 | -1% (inactive) | -5.1% (inactive) | 98.1 | -33.8% (inactive) | 117 | -0.133 (inactive) | -1.6e-05 (inactive) | 0.00555 (inactive) | 20.5% (inactive) | 93.6% (active)
Cc1ccccc1-c1nc(CN2CCC(C(=O)NCCCN3CCOCC3)CC2)c(C)o1 | 598 | -5.3% (inactive) | -16.7% (inactive) | 89.8 | -67.2% (inactive) | 102 | -0.496 (inactive) | 6.2e-05 (inactive) | 0.00497 (inactive) | -3.78% (inactive) | 22.4% (inactive)
CCn1cc(C(=O)N2CCN(C(=O)c3ccco3)CC2)c2cc(OC)c(OC)cc2c1=O | 235 | -2.3% (inactive) | -10% (inactive) | 105 | -55.5% (inactive) | 121 | -0.515 (inactive) | 8.7e-05 (inactive) | 0.00709 (inactive) | 13.9% (inactive) | 15.4% (inactive)
Oc1ccc(-c2onc(C(F)(F)F)c2-c2cscn2)c(O)c1 | 363 | -0.5% (inactive) | -7% (inactive) | 92.7 | -85.6% (inactive) | 116 | -0.573 (inactive) | -5.1e-05 (inactive) | 0.00657 (inactive) | 14.9% (inactive) | -12.3% (inactive)
O=C(CSc1nc2[nH]ncc2c(=O)n1-c1ccccc1Br)NCc1ccco1 | 517 | -24% (inactive) | -8.3% (inactive) | 83.4 | -15.2% (inactive) | 95 | -0.549 (inactive) | -3.1e-05 (inactive) | 0.00777 (inactive) | 22.2% (inactive) | 28.1% (inactive)
CCCc1n[nH]c2c1/C(=N/O)CC(c1ccccc1)C2 (stereo not drawn) | 522 | -13.6% (inactive) | 3.1% (inactive) | 93.4 | -7.4% (inactive) | 110 | -0.594 (inactive) | 4.1e-05 (inactive) | 0.0053 (inactive) | 8.69% (inactive) | -7.88% (inactive)
O=C(c1ccc(-c2cccc(C(F)(F)F)c2)o1)N1CCOCC1 | 482 | 4.3% (inactive) | -17.9% (inactive) | 117 | 10.8% (inactive) | 99.9 | -0.544 (inactive) | -3.4e-05 (inactive) | 0.00523 (inactive) | -39.9% (inactive) | -93.2% (inactive)
Cc1ccc(S(=O)(=O)N[C@@H](C)C(=O)N2CCC(C(=O)N3CCC[C@H]3C(=O)O)CC2)cc1 | 361 | 3.6% (inactive) | -14.8% (inactive) | 102 | -59.3% (inactive) | 129 | -0.406 (inactive) | 7.4e-05 (inactive) | 0.00591 (inactive) | 2.84% (inactive) | 13% (inactive)
Cc1cc(NS(=O)(=O)c2ccc(NC(=O)C(C)N3C(=O)c4ccccc4C3=O)cc2)nc(C)n1 (stereo not drawn) | 257 | -2.1% (inactive) | 4.6% (inactive) | 98.5 | -11.1% (inactive) | 90.8 | -0.557 (inactive) | -5.8e-05 (inactive) | 0.00257 (inactive) | 14.9% (inactive) | 18.8% (inactive)
CCn1c2ccccc2c2cc(NC(=O)CSc3nnc(C4CC4)n3Cc3ccco3)ccc21 | 488 | 6.3% (inactive) | 2.5% (inactive) | 94.6 | 36.4% (inactive) | 94.6 | -0.461 (inactive) | 2.1e-05 (inactive) | 0.00526 (inactive) | 12.7% (inactive) | 17.6% (inactive)
COc1ccc(Cn2c(=O)[nH]c3cc(C(=O)NCCCN4CCCC4)ccc3c2=O)cc1 | 474 | -5.2% (inactive) | 30.8% (inactive) | 88.2 | 30.4% (inactive) | 139 | -0.26 (inactive) | -1.4e-05 (inactive) | 0.00648 (inactive) | 11% (inactive) | -6.33% (inactive)
COC(=O)c1cccc(NC(=O)NC2CCCN2S(=O)(=O)c2ccc(Cl)cc2)c1 (stereo not drawn) | 612 | -16.1% (inactive) | 2.9% (inactive) | 101 | -144% (inactive) | 141 | -0.392 (inactive) | -6.9e-05 (inactive) | 0.00559 (inactive) | 14% (inactive) | 20.5% (inactive)
CC1CCN(C(=O)Cn2c(=O)oc3ccccc32)CC1 | 322 | -0.6% (inactive) | 15.4% (inactive) | 100 | -222% (inactive) | 104 | -0.57 (inactive) | 4.8e-06 (inactive) | 0.00554 (inactive) | -14.5% (inactive) | -12.5% (inactive)
CC(C)(C)OC(=O)N1CCC(C(=O)N[C@H](Cc2ccccc2)C(=O)O)CC1 | 523 | -7.8% (inactive) | 19.6% (inactive) | 85.5 | -11.8% (inactive) | 89.3 | -0.323 (inactive) | -5.3e-05 (inactive) | 0.00514 (inactive) | 15.3% (inactive) | 18.1% (inactive)
C=CCn1c(SCc2ccc3nonc3c2)nnc1-c1cccs1 | 644 | -14% (inactive) | 3.4% (inactive) | 91.6 | 13.9% (inactive) | 92.9 | -0.384 (inactive) | 4.9e-05 (inactive) | 0.00442 (inactive) | 15% (inactive) | 17.7% (inactive)
Cc1ccc(C)c(N2CCN(C(=O)C3CCN(S(=O)(=O)c4c(C)noc4C)CC3)CC2)c1 | 448 | -10.8% (inactive) | 30.5% (inactive) | 77 | -17.6% (inactive) | 99.8 | -0.474 (inactive) | -8.1e-06 (inactive) | 0.00554 (inactive) | 11.3% (inactive) | -1.19% (inactive)
COc1cc(NC(=O)c2ccc(COCC(F)(F)F)o2)cc(OC)c1OC | 753 | -11.9% (inactive) | -25% (inactive) | 116 | -71% (inactive) | 118 | -0.553 (inactive) | -4.6e-05 (inactive) | 0.00529 (inactive) | 15.8% (inactive) | 24.7% (inactive)
COC(=O)c1cc(NC(=O)C2COc3ccccc3O2)cc(C(=O)OC)c1 (stereo not drawn) | 462 | 6.8% (inactive) | 16.1% (inactive) | 101 | -15.6% (inactive) | 107 | -0.517 (inactive) | -3e-05 (inactive) | 0.00524 (inactive) | 11.6% (inactive) | -7.02% (inactive)
CC(=O)N(c1ccc(N(C(C)=O)S(=O)(=O)c2cccs2)cc1)S(=O)(=O)c1cccs1 | 458 | 1.3% (inactive) | 11.2% (inactive) | 99.2 | -45.8% (inactive) | 99.4 | -0.472 (inactive) | -0.000256 (inactive) | 0.00408 (inactive) | 4.25% (inactive) | 7.23% (inactive)
CC(=O)SCC(=O)N=c1sc2cc(F)ccc2n1C | 491 | 1.1% (inactive) | -2.8% (inactive) | 91.7 | 3.4% (inactive) | 104 | -0.493 (inactive) | 4.8e-06 (inactive) | 0.00565 (inactive) | 3.65% (inactive) | 2.45% (inactive)
CCc1cccc2c(=O)c(C(=O)NCCN3CCOCC3)c[nH]c12 | 584 | 8.2% (inactive) | -3.6% (inactive) | 110 | 27.3% (inactive) | 91.2 | -0.558 (inactive) | -5.3e-05 (inactive) | 0.00469 (inactive) | 1.65% (inactive) | 18.5% (inactive)
